From ChEMBL document CHEMBL1153208, “Identification of a new class of small molecule C5a receptor antagonists” (Bioorg Med Chem Lett, 2010)

Assays:
[1] = molecular target: T1, C5a anaphylatoxin chemotactic receptor 1 (Homo sapiens, UniProt P21730); assay: Displacement of [125I]human anaphylatoxin C5a from human C5a receptor expressed in CHO cells co-expressed with Galpha16 after 1 hr; assay type: cell-based
T1 sequence (P21730 whole entry): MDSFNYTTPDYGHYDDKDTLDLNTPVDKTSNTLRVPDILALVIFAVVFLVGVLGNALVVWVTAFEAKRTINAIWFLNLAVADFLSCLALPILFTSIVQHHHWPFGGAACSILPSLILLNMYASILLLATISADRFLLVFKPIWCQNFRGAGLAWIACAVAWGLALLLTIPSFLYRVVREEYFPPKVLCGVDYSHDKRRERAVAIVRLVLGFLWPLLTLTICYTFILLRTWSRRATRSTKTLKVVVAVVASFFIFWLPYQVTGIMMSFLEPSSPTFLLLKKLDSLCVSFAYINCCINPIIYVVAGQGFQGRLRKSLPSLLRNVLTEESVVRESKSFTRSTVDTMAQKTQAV
Method in brief: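 Intact CHO-Gα16-C5aR cells plated at 50,000/well in growth medium with 10% FBS the day before. Medium replaced by HBSS + 20 mM HEPES + 0.1% BSA. Compound added for 10 min at rt, then 0.6 nM 125I-hC5a for 1 h at rt. Cells washed eight times with PBS + 1 mM CaCl2 + 0.1% BSA on a harvester.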

[2] = molecular target: T1, C5a anaphylatoxin chemotactic receptor 1; assay: Agonist activity at human C5a receptor expressed in CHO cells co-expressed with Galpha16 assessed as effect on anaphylatoxin C5a-induced intracellular calcium accumulation after 10 mins by FLIPR assay; assay type: functional, cell-based
[3] = molecular target: T1, C5a anaphylatoxin chemotactic receptor 1; assay: Antagonist activity at human C5a receptor expressed in CHO cells co-expressed with Galpha16 assessed as inhibition of anaphylatoxin C5a-induced intracellular calcium accumulation after 10 mins by FLIPR assay; assay type: functional, cell-based
[4] = molecular target: T1, C5a anaphylatoxin chemotactic receptor 1; assay: Antagonist activity at C5a receptor in human PMNC assessed as inhibition of anaphylatoxin C5a-induced intracellular calcium accumulation after 10 mins by FLIPR assay; assay type: functional, cell-based
Method in brief: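 Human neutrophils purified from whole blood on a Ficoll gradient, resuspended in Ca3 dye and plated at 50,000 cells/well in HBSS + 20 mM HEPES + 0.1% BSA. After 1 h at 37 °C, 5% CO2, compound added for 10 min, then 10 nM hC5a. Calcium response recorded on FLIPR.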

Blood = assay: Inhibition of anaphylatoxin C5a-induced PMNC shape changes in human whole blood treated 10 mins before anaphylatoxin C5a-induced challenge measured after 40 mins by FACS analysis; assay type: functional, tissue-based
Method in brief: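 Whole-blood assay. After stimulation, cells fixed with ice-cold 1% paraformaldehyde, then red cells lysed in ice-cold hypotonic buffer for 40 min on ice. Neutrophils gated by forward and side scatter on a flow cytometer. Shape change read as the rise in autofluorescence on the FL2-H channel.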

[5] = molecular target: C-X-C chemokine receptor type 4 (Homo sapiens, UniProt P61073); assay: Inhibition of CXCR4 in human T cells; assay type: cell-based, T-cell
P2Y purinoceptor 2 = P2Y purinoceptor 2 (Homo sapiens, UniProt P41231); assay: Inhibition of human P2Y2 receptor expressed in CHO cells; assay type: cell-based
[6] = Inhibition of anaphylatoxin C5a-induced chemotaxis in human PMNC; assay type: functional
[7] = molecular target: T2, C-X-C chemokine receptor type 3 (Homo sapiens, UniProt P49682); assay: Inhibition of CXCR3 in human T cells; assay type: cell-based, T-cell
T2 sequence (P49682 whole entry): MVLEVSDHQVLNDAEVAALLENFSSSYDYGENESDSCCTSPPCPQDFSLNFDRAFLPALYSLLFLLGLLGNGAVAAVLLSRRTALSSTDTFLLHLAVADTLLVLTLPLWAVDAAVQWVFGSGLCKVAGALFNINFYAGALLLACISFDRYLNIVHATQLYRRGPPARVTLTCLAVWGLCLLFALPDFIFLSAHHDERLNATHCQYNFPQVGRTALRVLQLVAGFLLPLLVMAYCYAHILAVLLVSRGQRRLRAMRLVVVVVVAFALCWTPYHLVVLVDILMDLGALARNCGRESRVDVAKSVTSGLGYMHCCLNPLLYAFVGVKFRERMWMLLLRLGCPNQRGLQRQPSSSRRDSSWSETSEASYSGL

C-X-C chemokine receptor type 4, sequence (P61073 whole entry): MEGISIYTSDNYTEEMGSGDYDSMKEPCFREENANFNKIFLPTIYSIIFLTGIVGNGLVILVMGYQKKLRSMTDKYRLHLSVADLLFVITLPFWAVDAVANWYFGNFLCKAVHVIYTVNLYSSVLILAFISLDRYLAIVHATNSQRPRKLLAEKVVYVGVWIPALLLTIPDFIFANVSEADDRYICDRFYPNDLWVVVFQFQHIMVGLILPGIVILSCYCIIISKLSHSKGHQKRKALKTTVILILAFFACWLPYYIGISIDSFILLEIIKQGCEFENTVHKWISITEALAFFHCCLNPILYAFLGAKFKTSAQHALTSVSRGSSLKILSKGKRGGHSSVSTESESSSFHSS
P2Y purinoceptor 2, sequence (P41231 whole entry): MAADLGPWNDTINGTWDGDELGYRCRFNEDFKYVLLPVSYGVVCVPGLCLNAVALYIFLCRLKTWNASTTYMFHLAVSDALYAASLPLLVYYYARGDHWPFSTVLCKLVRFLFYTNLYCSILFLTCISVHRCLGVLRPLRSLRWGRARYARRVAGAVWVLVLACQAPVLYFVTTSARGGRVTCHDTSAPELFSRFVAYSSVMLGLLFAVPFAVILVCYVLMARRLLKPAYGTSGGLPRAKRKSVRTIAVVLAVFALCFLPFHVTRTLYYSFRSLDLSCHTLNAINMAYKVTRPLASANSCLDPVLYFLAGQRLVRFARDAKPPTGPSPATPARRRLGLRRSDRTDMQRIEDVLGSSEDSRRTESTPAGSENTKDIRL

| Compound | IC50 [1] | EC50 [2] | IC50 [3] | IC50 [4] | IC50 (Blood) | IC50 [5] | IC50 (P2Y purinoceptor 2) | IC50 [6] | IC50 [7] |
| --- | --- | --- | --- | --- | --- | --- | --- | --- | --- |
| CN(c1ccccc1N(C)S(=O)(=O)c1ccccc1)S(=O)(=O)c1ccccc1 | > 60 µM | > 60 µM | > 60 µM |  |  |  |  |  |  |
| Cc1ccc(S(=O)(=O)N(C)c2ccc(Cl)cc2C(=O)c2ccccc2)cc1 | 8.7 µM | > 60 µM | > 60 µM |  |  |  |  |  |  |
| Cc1ccc(S(=O)(=O)N(C)c2ccccc2N(C)S(=O)(=O)c2ccc(C)cc2)cc1 | 0.2 µM | > 60 µM | 0.2 µM | 0.0067 µM | 27 µM | > 60 µM | > 60 µM | 5.7 µM | > 60 µM |
| Cc1ccc(S(=O)(=O)N(C)c2ccc(Br)cc2C(=O)c2ccccc2)cc1 | 14.6 µM | > 60 µM | > 60 µM |  |  |  |  |  |  |
| Cc1ccc(S(=O)(=O)N2CCN(S(=O)(=O)c3ccc(C)cc3)CC2)cc1 |  |  | > 60 µM | > 60 µM |  |  |  |  |  |
| Cc1ccc(S(=O)(=O)N2Cc3ccccc3CN(S(=O)(=O)c3ccc(C)cc3)c3ccccc32)cc1 | > 60 µM | > 60 µM | > 60 µM |  |  |  |  |  |  |
| Cc1ccc(S(=O)(=O)N(C)c2ccccc2C(=O)N2CCc3ccccc32)cc1 | 44.5 µM | > 60 µM | 38.3 µM |  |  |  |  |  |  |
| C=CCN(c1ccccc1N(CC=C)S(=O)(=O)c1ccc(C)cc1)S(=O)(=O)c1ccc(C)cc1 | 0.3 µM | > 60 µM | 0.3 µM | 0.059 µM |  | > 60 µM | > 60 µM | 2.5 µM | > 60 µM |
| Cc1ccc(S(=O)(=O)N(C)c2ccccc2C(=O)c2ccsc2)cc1 | 1.7 µM | > 60 µM | 0.6 µM | 0.4 µM | > 60 µM | > 60 µM | > 60 µM | > 60 µM | > 60 µM |
| Cc1ccc(S(=O)(=O)N2CCN(S(=O)(=O)c3ccc(C)cc3)c3ccccc32)cc1 | > 60 µM | > 60 µM | > 60 µM |  |  |  |  |  |  |
| Cc1ccc(S(=O)(=O)N(CCCN(c2ccccc2)S(=O)(=O)c2ccc(C)cc2)c2ccccc2)cc1 |  |  | > 60 µM | > 60 µM |  |  |  |  |  |
| CC(=O)c1ccccc1N(C)S(=O)(=O)c1ccc(C)cc1 | > 60 µM | > 60 µM | > 60 µM |  |  |  |  |  |  |
